Screening results: PubChem BioAssay, several laboratories
RGS4 act: potentiators or activators of RGS4; B-score at 10 µM; HEK293 M3R/inducible RGS4, carbachol calcium flux Fluo4; stronger effect = lower value; 310,000 tested, 0.92% active; AID 463111;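 active = B-score of the integrated calcium signal more than 4 SD below the library mean, with starting fluorescence not abnormally high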;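 also: negative B-score means reduced calcium response which marks RGS4 activation or potentiation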
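Reagent: ECmax carbachol challenge; Test system: M3R-expressing HEK293 line, RGS4 induced by doxycycline; Schedule: overnight RGS4 induction, 30 min dye load 37 °C, 20 min compound RT; Detection: calcium dye Fluo4 fluorescence; Read-out: Agonist-evoked peak-minus-minimum fluorescence over baseline, integrated ratio, B score.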
MrgX1 allo act: allosterically activates human MrgX1 receptor signaling. Q96LB2. MrgX1-HEK293, Fluo-4 calcium flux, FDSS; stronger effect = higher value. B-score at 10 µM. 310,000 tested, 0.63% active;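 active = plate-corrected calcium response at least 3 library SD above typical, normal starting fluorescence, not activating the receptor alone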;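 also: compound read alongside a low EC10 to EC30 dose of BAM8-22 agonist; peak minus trough fluorescence over baseline measured at the second addition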
MrgX1 antagonist: antagonists of human MrgX1 receptor; Q96LB2; MRGX1-HEK293 calcium flux, Fluo-4, BAM8-22 antagonism; stronger effect = lower value; B-score at 10 µM; 310,000 tested, 1.3% active; AID 588676;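 active = calcium-response B-score plate-corrected more than 3 library SD below zero, starting fluorescence within 5 deviations, no agonist response on first addition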;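 also: peak minus trough fluorescence over baseline after final BAM8-22 challenge near maximal dose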
Cl transport mod: modulators of human KCC2 chloride dependent transport; AID 1456; B-score of Tl+ flux slope (higher = more flux/activation; lower = inhibition) at 10 µM; Q9H2X9; KCC2 cells, thallium flux FluoZin-2 fluorescence; 190,000 tested, 2.2% active;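 active = thallium flux slope and its plate-corrected score both differing from the plate sample mean at a set confidence after two filtering rounds, in either direction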;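 also: slope of fluorescence scaled to starting intensity during 10 to 20 s after thallium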
RGS4 inh: inhibitors of human RGS4. B-score at 10 µM. HEK293 M3R/RGS4 inducible, Fluo-4 calcium flux; stronger effect = higher value; triggered by carbachol at its EC20. 310,000 tested, 0.45% active. P49798. AID 463165;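 active = B-score, a plate-corrected calcium signal, over three deviations above library mean, with baseline fluorescence within five deviations of library mean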;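 also: RGS4 expression induced by doxycycline in cells with stable M3 receptor; B-score is computed from the integrated fluorescence ratio over baseline after carbachol; higher B-score means a larger calcium signal and so more RGS4 inhibition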
MrgX1 ag: agonists of human MrgX1 receptor; Q96LB2; MrgX1-HEK293 cells, Fluo-4 calcium fluorescence, agonist mode; stronger effect = higher value; B-score at 10 µM; 310,000 tested, 0.44% active; AID 588627;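 active = calcium response B-score plate-corrected fluorescence ratio at least 3 library SD, with starting fluorescence B-score inside 5 SD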
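Assay system: MrgX1-expressing HEK293 cells / Amount: fifteen thousand cells per well / Doses: test compound in the initial addition of three / Timing: cells plated overnight, dye loaded 0.5 h 37 °C, 0.5 h room temperature / Technique: kinetic calcium dye fluorescence, Fluo-4 NW / Control set: positive and negative controls per plate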
MrgX1 allo conf: confirmation of human MrgX1 receptor positive allosteric modulators. 1,200 tested, 13% active. shares compounds with MrgX1 allo act. MrgX1-HEK293, Fluo-4 calcium fluorescence, FDSS. activation (ratio percentage), % at 10 µM;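 active = ratio at least 3 SD above the weak peptide control, stable starting fluorescence, no direct agonism earlier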;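 also: compound followed by low BAM8-22 agonist challenge near EC20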
HEK293 Ca flux: activity in parental HEK293 cells lacking MrgX1 | AID 624111 | 4,000 tested, 2% active | fluorescence ratio F(max-min)/F0 at 10 µM | shares compounds with MrgX1 antagonist | Fluo-4 calcium fluorescence, FDSS;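 active = duplicate-averaged calcium fluorescence ratio at least three times the standard deviation of buffer wells, a nonspecific response in parental cells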
HEK293 Ca counter: activity in parental HEK293 cells without MrgX1. 4,000 tested, 0.4% active. shares compounds with MrgX1 antagonist. parental HEK293 calcium flux, Fluo-4 fluorescence ratio; stronger effect = higher value. fluorescence ratio F(max-min)/F0 at 10 µM;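 active = calcium fluorescence ratio, averaged over duplicates, at least 3 SD of the buffer-well ratio, meaning a nonspecific response in receptor-free cells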;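 also: untransfected parental HEK293 lacking MrgX1 used as counterscreen for MrgX1 allosteric activators; fluorescence change taken during the second addition on a kinetic imager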
HEK293 Ca cntr2: MrgX1 activator counter-screen hit in parental HEK293 cells; shares compounds with MrgX1 antagonist; Fluo-4 calcium fluorescence (FDSS); stronger effect = higher value; fluorescence ratio F(max-min)/F0 at 10 µM; 4,000 tested, 8.7% active; AID 624115;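 active = calcium fluorescence ratio at least three times the spread of buffer wells, meaning a non-specific response in parental cells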
* = called active by the depositor; i = inactive; / = no result shown. Hits are enriched below; roughly 4.7% of the tested compounds scored in any of these assays.

SMILES	RGS4 act	MrgX1 allo act	MrgX1 antagonist	Cl transport mod	RGS4 inh	MrgX1 ag	MrgX1 allo conf	HEK293 Ca flux	HEK293 Ca counter	HEK293 Ca cntr2
CCS(=O)(=O)c1nn2c(N)c(/C=C3/C=CC(=O)C(OC)=C3)c(=O)nc2s1	i	28*	i	-0.29	i	i	i	i	i	63*
N#Cc1c(OCC(=O)c2ccccc2)nc2c(c1-c1ccco1)CCc1ccccc1-2	i	i	i	1.3	i	i	/	/	/	/
Cc1ccc(Nc2ncnc3sccc23)c(C)c1	i	8*	i	/	i	i	i	i	i	i
c1nc(N2CCC3(CC2)OCCO3)c2c3c(sc2n1)CCCC3	i	17*	i	-0.63	i	i	i	i	i	i
COC(=O)NNC(=O)c1ccc(Cl)cc1Cl	i	i	i	0.21	i	i	/	/	/	/
CC(C)CN(C(=O)Cn1nnc(-c2ccc(F)cc2)n1)C1CCS(=O)(=O)C1 (centres undefined)	i	i	i	/	i	i	/	/	/	/
COc1cc2c(cc1OC)C(NC(=O)c1ccc(C)cc1)CC2=O (centres undefined)	i	i	i	/	i	i	/	/	/	/
CCc1c(C)nc2cc(-c3ccc(OC)c(OC)c3)nn2c1N1CCCC1	i	17*	i	/	i	i	i	i	i	i
Cc1cccc(-n2cnc3cc(C(=O)N4CCc5ccccc54)ccc32)c1	i	7.5*	i	-2.9	i	i	i	i	i	i
CCn1c(CSc2nc3ccccc3s2)n[nH]c1=S	i	i	i	0.25	i	i	/	/	/	/
CC(NC(=O)COc1ccccc1Cl)c1ccccc1 (centres undefined)	i	7.2*	i	/	i	i	i	i	i	i
O=C(CSc1nnc(-c2ccccc2)n1Cc1ccccc1)N1CCOCC1	i	i	i	0.26	i	i	/	/	/	/
OCCCCCNc1ncnc2ccccc12	i	23*	i	-1.6	i	i	i	i	i	i
COC(=O)c1ccc(Oc2nc(C)cc(Oc3ccccc3)n2)cc1	i	19*	i	0.28	i	i	7.3%*	i	i	i
Cc1ccc(S(=O)(=O)N(CCC#N)C2CCCCC2)c2nsnc12	i	6.8*	i	-0.38	i	i	i	i	i	i
COc1ccc(/C=C/C(=O)NC(=S)N2CCN(c3ccccn3)CC2)cc1OC	i	i	i	-0.0068	i	i	/	/	/	/
O=C(O)Cn1cc(/C=C/[N+](=O)[O-])c2ccccc21	i	i	i	0.37	i	i	/	/	/	/
Oc1ccc(Oc2ncc(Cl)cc2Cl)cc1	i	8.8*	i	-0.48	i	i	i	i	i	i
COc1ccc(C(=O)c2ccc(N(C)C)cc2)c(OC)c1	i	8.7*	i	0.37	i	i	i	i	i	i
Cc1ccc(C(=O)Nc2cccc(C(=O)NCc3ccccc3)c2)o1	i	i	i	0.22	i	i	/	/	/	/
CCCc1ccc(OCC(=O)Nc2cc(S(=O)(=O)CC)ccc2O)cc1	i	24*	i	-0.91	i	i	i	i	i	i
